In paper PMC7856040 (ChemMedChem, 2020):

Assays:
[1] = system: first instar (Liverpool, LVP) Ae. aegypti; test: larvae toxicity screen, small molecules added to the rearing water; format: in vivo; conditions: for mortality at 48 h compared to VU854: 100 μM, first instar LVP larvae, one-way ANOVA, Dunnett's test; for mortality at 100 µM: Aedes aegypti, 48 h, read-out: mortality at 48 h
AeKir = AeKir (Aedes aegypti, UniProt L0EQS9); test: fluorescence-based in vitro thallium; format: cell-based; conditions: HEK293
Outline: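 Fluorescence thallium-flux read-out in HEK293 cells expressing AeKir under tetracycline induction. Signals normalized to baseline Tl+ flux in the same line left uninduced by tetracycline. IC50 is the mean ± SEM of at least three independent experiments. Percent inhibition is taken at the highest concentration tested.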

[2] = system: first instar (LVP or PR) Ae. aegypti; test: larval toxicity concentration response curve; format: in vivo

inhibition at 30000 µM (AeKir) [%]	SMILES	also measured
100	O=[N+]([O-])c1ccc(N2CCN(S(=O)(=O)c3ccc(F)cc3)CC2)cc1F [Compound 8, 1-(3-fluoro-4-nitrophenyl)-4-((4-fluorophenyl)sulfonyl)piperazine]	mortality at 48 h compared to VU854 [1]: significantly greater mortality; mortality at 100 µM [1]: 100%; times more potent against the LVP strain (versus PR) ([2]; CRC, 48 h): ~ 2 times
96	O=[N+]([O-])c1ccc(N2CCN(S(=O)(=O)c3ccc(F)cc3)CC2)cc1NCc1ccco1 [Compound 9a, 5-(4-((4-fluorophenyl)sulfonyl)piperazin-1-yl)-N-(furan-2-ylmethyl)-2-nitroaniline]	–
109	Cc1cc(CNc2cc(N3CCN(S(=O)(=O)c4ccc(F)cc4)CC3)ccc2[N+](=O)[O-])no1 [Compound 9f, 5-(4-((4-fluorophenyl)sulfonyl)piperazin-1-yl)-N-((5-methylisoxazol-3-yl)methyl)-2-nitroaniline]	–
110	Cc1nnc(CNc2cc(N3CCN(S(=O)(=O)c4ccc(F)cc4)CC3)ccc2[N+](=O)[O-])o1 [Compound 9g, 5-(4-((4-fluorophenyl)sulfonyl)piperazin-1-yl)-N-((5-methyl-1,3,4-oxadiazol-2-yl)methyl)-2-nitroaniline]	–
97	O=[N+]([O-])c1ccc(N2CCN(S(=O)(=O)c3ccc(F)cc3)CC2)cc1NCc1nccs1 [Compound 9h, 5-(4-((4-fluorophenyl)sulfonyl)piperazin-1-yl)-2-nitro-N-(thiazol-2-ylmethyl)aniline]	–
107	CC(Nc1cc(N2CCN(S(=O)(=O)c3ccc(F)cc3)CC2)ccc1[N+](=O)[O-])c1nccs1 (stereo not shown) [Compound 9i, 5-(4-((4-fluorophenyl)sulfonyl)piperazin-1-yl)-2-nitro-N-(1-(thiazol-2-yl)ethyl)aniline]	–
111	Cc1ncc(CNc2cc(N3CCN(S(=O)(=O)c4ccc(F)cc4)CC3)ccc2[N+](=O)[O-])s1 [Compound 9j, 5-(4-((4-fluorophenyl)sulfonyl)piperazin-1-yl)-N-((2-methylthiazol-5-yl)methyl)-2-nitroaniline]	–
98	O=[N+]([O-])c1ccc(N2CCN(S(=O)(=O)c3ccc(F)cc3)CC2)cc1NCc1ncco1 [Compound 9k, 5-(4-((4-fluorophenyl)sulfonyl)piperazin-1-yl)-2-nitro-N-(oxazol-2-ylmethyl)aniline]	–
109	CC(Nc1cc(N2CCN(S(=O)(=O)c3ccc(F)cc3)CC2)ccc1[N+](=O)[O-])c1ncco1 (stereo not shown) [Compound 9l, 5-(4-((4-fluorophenyl)sulfonyl)piperazin-1-yl)-2-nitro-N-(1-(oxazol-2-yl)ethyl)aniline]	–
99	O=[N+]([O-])c1ccc(N2CCN(S(=O)(=O)c3ccc(F)cc3)CC2)cc1NCc1cnco1 [Compound 9m, 5-(4-((4-fluorophenyl)sulfonyl)piperazin-1-yl)-2-nitro-N-(oxazol-5-ylmethyl)aniline]	–
100	Cc1cnc(CNc2cc(N3CCN(S(=O)(=O)c4ccc(F)cc4)CC3)ccc2[N+](=O)[O-])o1 [Compound 9n, 5-(4-((4-fluorophenyl)sulfonyl)piperazin-1-yl)-N-((5-methyloxazol-2-yl)methyl)-2-nitroaniline]	mortality at 48 h compared to VU854 [1]: similarly efficacious as VU854
106	Cc1ncc(CNc2cc(N3CCN(S(=O)(=O)c4ccc(F)cc4)CC3)ccc2[N+](=O)[O-])o1 [Compound 9o, 5-(4-((4-fluorophenyl)sulfonyl)piperazin-1-yl)-N-((2-methyloxazol-5-yl)methyl)-2-nitroaniline]	–
109	O=[N+]([O-])c1ccc(N2CCN(S(=O)(=O)c3ccc(F)cc3)CC2)cc1NCc1ncon1 [Compound 9p, N-((1,2,4-oxadiazol-3-yl)methyl)-5-(4-((4-fluorophenyl)sulfonyl)piperazin-1-yl)-2-nitroaniline]	mortality at 48 h compared to VU854 [1]: significantly greater mortality; mortality at 100 µM [1]: 99%; mortality at 100 µM ([2]; Aedes aegypti, 48 h, read-out: maximal mortality within 48 h): ~50%; pathology observed in treated larvae ([2]; contiguous trail of excrement from midgut beyond the rectum): constipation or excretory failure
109	Cc1nc(CNc2cc(N3CCN(S(=O)(=O)c4ccc(F)cc4)CC3)ccc2[N+](=O)[O-])no1 [Compound 9q, 5-(4-((4-fluorophenyl)sulfonyl)piperazin-1-yl)-N-((5-methyl-1,2,4-oxadiazol-3-yl)methyl)-2-nitroaniline]	mortality at 48 h compared to VU854 [1]: similarly efficacious as VU854
99	O=[N+]([O-])c1ccc(N2CCN(S(=O)(=O)c3ccc(F)cc3)CC2)cc1NCc1ccon1 [Compound 9r, 5-(4-((4-fluorophenyl)sulfonyl)piperazin-1-yl)-N-(isoxazol-3-ylmethyl)-2-nitroaniline]	–
61	Cc1nnc(CNc2cc(N3CCN(S(=O)(=O)c4ccc(F)cc4)CC3)ccc2[N+](=O)[O-])s1 [Compound 9s, 5-(4-((4-fluorophenyl)sulfonyl)piperazin-1-yl)-N-((5-methyl-1,3,4-thiadiazol-2-yl)methyl)-2-nitroaniline]	mortality at 48 h compared to VU854 [1]: similarly efficacious as VU854
10	O=[N+]([O-])c1ccc(N2CCN(S(=O)(=O)c3ccc(F)cc3)CC2)cc1NCc1cc2ccccc2o1 [Compound 9t, N-(benzofuran-2-ylmethyl)-5-(4-((4-fluorophenyl)sulfonyl)piperazin-1-yl)-2-nitroaniline]	–
29	O=[N+]([O-])c1ccc(N2CCN(S(=O)(=O)c3ccc(F)cc3)CC2)cc1NCc1nc2ccccc2o1 [Compound 9u, N-(benzo[d]oxazol-2-ylmethyl)-5-(4-((4-fluorophenyl)sulfonyl)piperazin-1-yl)-2-nitroaniline]	–
